Data reported in the RNAGym collection of RNA variant scans (doi:10.1126/science.aae0568).
This sample holds only a part of the variants without activity.

B1: tRNA (parent)
chain: GUUCCGUUGGCGUAAUGGUAACGCGUCUCCCUCCUAAGGAGAAGACUGCGGGUUCGAGUCCCGUACGGAACG

Variants of: B1
Assay: yeast fitness relative to wild type (ratio to wild type); higher = fitter; tRNA-Arg(CCU), competitive growth, 37 C, YPD
Outline: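 Genotype frequency changes were the basis for Darwinian fitness relative to wild type. The frequencies came from 100-nucleotide paired-end sequencing of gene amplicons from the start population and each end population of pooled yeast strains with tRNA-Arg(CCU) gene variants at the native locus. Competition ran in YPD at 37°C for 24 hours in six replicates, genotypes needed ≥ 100 starting reads, and estimates < 0.5 were set to 0.5.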

Row | Variant | yeast fitness
1 | GUUCCGUUGGCGUAACGGUAAAGCGUCUCCCUCCUAAGGAGAAGACUGCGGGCUCGAGUCCCGUAGGGUACG [U16C C22A U53C C66G A69U] | ≤ 0.5
2 | GUUCCGUUGGCGUAACGGUAAUGCAUCUCCGUCCUAAGGAGAAGACUGCGGAUUCGAGUCCCGUACGGAACG [U16C C22U G25A C31G G52A] | 0.589
3 | GUUCCGUUGGCGUAACGGUAACGCGUGUCCCUACUAACGAGGAGACUGCGGGUUCGAGUCCCGUACGGAACG [U16C C27G C33A G38C A42G] | 0.884
4 | GUUCCGUUGGCGUAACGGUAAUGCGUCUCCCUCCUAAGGAGAAGACAGCGGGUUCGAGUGCAGUACGGAACG [U16C C22U U47A C60G C62A] | ≤ 0.5
5 | GUUCCGUUGGCGUAACGGUAAAGAGCCUCCCUCCUAAGGAGAAGACUGCGGGUUCGAGUCCCGUACGGAACG [U16C C22A C24A U26C] | ≤ 0.5
6 | GUUCCGUUGGCGUAACGGUAACGCGUCUCCUUCCUAAGGAGAAGACUGCGGGUUCGAGUCCCGUACGGAACG [U16C C31U] | 0.953
7 | GUUCCGUUGGCGUAACGGUAACGCGUCUCCAUCCUAAGGAGAAGACUGCGGGUUCGAGUCCCGUACGGAACG [U16C C31A] | 0.906
8 | GUUCCGUUGGCGUAACGGUAACGGGUCUCCCUCCUAAGGAGAAGACUGCGGGUUCGAGUCCCGUACGGAACG [U16C C24G] | 0.64
9 | GUUCCGUUGGCGUAACGGUAAGGCGUCUCCCUCCUAAGGAGAAGACUGCGGGUUCGAGUCCUGUACGGAACG [U16C C22G C62U] | 0.716
10 | GUUCCGUUGGCGUAACGGUAACGCGUCUCCAUCCUAAGGAGAAGACUGCGGGUUCAAGUCCCGUGAGCAACG [U16C C31A G56A A65G C66A G68C] | ≤ 0.5
11 | GUUCCGUUGGCGUAACGGUAACGCGUCUCCGUCCUUAGGAGAAGACUGCGGGUUCGAGUGCCGUACGGAACG [U16C C31G A36U C60G] | 0.694
12 | GUUCCGUUGGCGUAACGGUAAUGCGUCUCCCUCCUAAGGAGAAGACUGCGGGUUCGAGUCCCAUACGGAACG [U16C C22U G63A] | 0.545
13 | GUUCCGUUGGCGUAACGGUAACGCGUCUCUCUCGUAAGAAGAAGACUGCGGGUUCGAGUCCCGUACGGAACG [U16C C30U C34G G39A] | ≤ 0.5
14 | GUUCCGUUGGCGUAACGGUAAUGCGUCUCCCUCCUAUGGAGAAGACUGCGGGUUCGAGUCCCGUACGGAACG [U16C C22U A37U] | 0.576
15 | GUUCCGUUGGCGUAACGGUAACGCGUCUCCCUCCUAAGGAGAAGAAUGCGGGUUCAAGUCCCGUACGGAACG [U16C C46A G56A] | 0.769
16 | GUUCCGUUGGCGUAACGGUAACGCGUCUCACUCCUAAGGACAAGCGUGCGGGUUCGAGUCCCGUACGGAACG [U16C C30A G41C A45C C46G] | ≤ 0.5
17 | GUUCCGUUGGCGUAACGGUAACGCGUCUCUCUCCUAAGGAGAAGACUGCGGGUUCGAGUCCUGUACGGAACG [U16C C30U C62U] | 0.645
18 | GUUCCGUUGGCGUAACGGUAACGCGUCUGCCUCCUAAGGAGAAGACUGCGGGAUCGAGUCCCGCACGGAACG [U16C C29G U53A U64C] | ≤ 0.5
19 | GUUCCGUUGGCGUAACGGUAACGUGUCUCCCUUCUAAGGAGAAGACUGCGGGUUAGAGUCCCGUACGGAACG [U16C C24U C33U C55A] | ≤ 0.5

Row | Variant | yeast fitness
20 | GUUCCGUUGGCGUAACGGUAACGCGUCUCCCUGCUAAGGAGAAGACUGCGAGUUAGAGUCCCGUACGGAACG [U16C C33G G51A C55A] | ≤ 0.5
21 | GUUCCGUUGGCGUAACGGUAACGCGUCUCCCUCAUAGGGAGAAGACUGCGGGUUCGAGACCCGUACGGAACG [U16C C34A A37G U59A] | ≤ 0.5
22 | GUUCCGUUGGCGUAACGGUAAGGCGUCUCCCUCCUAAGGAGAAGAGUGUGGGUUCGAGUCCCGUACGGUACG [U16C C22G C46G C49U A69U] | 0.55
23 | GUUCCGUUGGCGUAACGGUAACGCGUCUCCCUCCUAAGGAGAAGACUGCGGGUUCGAGUCCCGUACGGCACG [U16C A69C] | 0.889
24 | GUUCCGUUGGCGUAACGGUAACGCGUUUCCCUCCUAAGGAGGAGACUGCGGGUUCGAGUCCCGUACAGAACG [U16C C27U A42G G67A] | ≤ 0.5
25 | GUUCCGUUGGCGUAACGGUAACGCGUCUCCCUCAUAAGCAGAAGACUGCGGAUUCGAAUCCCGUACGGAACG [U16C C34A G39C G52A G58A] | ≤ 0.5
26 | GUUCCGUUGGCGUAACGGUAAGGCGUCUCCCUCCUAAGGAGAAGACUGCGGGUCCGAGUCCCGUACGGAACG [U16C C22G U54C] | 0.661
27 | GUUCCGUUGGCGUAACGGUAACGCGUCUCCGUCAUAAGGAGAAGACUGCGGGUUCGAGUCCCGUACGGAACG [U16C C31G C34A] | 0.678
28 | GUUCCGUUGGCGUAACGGUAACGCGUGUCCCUCCUAAGGAGACGACUGCGGGUUCGAGUCCUGUACGGAACG [U16C C27G A43C C62U] | ≤ 0.5
29 | GUUCCGUUGGCGUAACGGUAACGCGUAUCCCUCCUAAGGAGAAGACUGCGGGUUCGAGUCCCGUACGGAACG [U16C C27A] | 0.963
30 | GUUCCGUUGGCGUAACGGUAACGCGUUUCCCUCCUAAGGAGAAGACUGCGGGUUCGAGUCCCGUACGGAACG [U16C C27U] | 1.02
31 | GUUCCGUUGGCGUAACGGUAACGCGUCUUCCUCCUAAGGAGAAGACUGCGGGUUCGAAUCCCGUACGGUACG [U16C C29U G58A A69U] | 0.577
32 | GUUCCGUUGGCGUAACGGUAAUGCGUCUCCCUCCUAUGGAGAAGACUGAGGGUUCGAGUCCCGUACGGAACG [U16C C22U A37U C49A] | 0.574
33 | GUUCCGUUGGCGUAACGGUAAUGUGUCUUCCUCCUAAGGAGAAGACUGCGGGUUCGAGUCCCGUACGGAACG [U16C C22U C24U C29U] | ≤ 0.5
34 | GUUCCGUUGGCGUAACGGUAACGCGUCUCCCUCCUAAGGAGAAGACUGCGGGUUCGAGUCCCGUUCGGAACG [U16C A65U] | 0.965
35 | GUUCCGUUGGCGUAACGGUAACGCGUCUCCCUUCUAAGGAGAAGACUGCGGGUUCGAGUCCCGUACGGAACG [U16C C33U] | 0.686
36 | GUUCCGUUGGCGUAACGGUAAGGCGUCUCCCUCCUAAGGAGAUGACUGCGGGUUCGAGUCCCGUACGGAACG [U16C C22G A43U] | 0.692
37 | GUUCCGUUGGCGUAACGGUAACGCGUCUCCCUUCUAAGGAGAAGACUGCGGGUUCGAAUCCCGUACGGAACG [U16C C33U G58A] | ≤ 0.5
